PP5 primary: blocks human protein phosphatase 5 activity; AID 1987; actives 0.18% (n = 320,000); P53041; purified PP5c, OMFP substrate fluorescence; inhibition, % at 6.7 µM;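 active = inhibition above the campaign's mean inhibition across all tested compounds plus 3 SD, cut at about 9.5% in these data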
PP1 counter: PP1-alpha (human) inhibition in PP5 counter-screen; P62136; purified PP1alpha, OMFP fluorescence; inhibition, % at 6.7 µM; actives 0.9% (n = 320,000); AID 2235;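 active = inhibition above the mean inhibition of all tested compounds plus 3 SD, computed separately for each screening campaign, cut at about 15% in these data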
proCasp3 act: activators of human procaspase-3 | AID 463141 | recombinant procaspase-3 D3A, Ac-DEVD-pNA absorbance 405 nm | activation, % at 8.5 µM | actives 0.11% (n = 330,000);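 active = activation above the mean of all tested compounds plus 3 SD, cut at about 21% in these data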
Target sequence (P42574 whole entry D9A/D28A/D175A): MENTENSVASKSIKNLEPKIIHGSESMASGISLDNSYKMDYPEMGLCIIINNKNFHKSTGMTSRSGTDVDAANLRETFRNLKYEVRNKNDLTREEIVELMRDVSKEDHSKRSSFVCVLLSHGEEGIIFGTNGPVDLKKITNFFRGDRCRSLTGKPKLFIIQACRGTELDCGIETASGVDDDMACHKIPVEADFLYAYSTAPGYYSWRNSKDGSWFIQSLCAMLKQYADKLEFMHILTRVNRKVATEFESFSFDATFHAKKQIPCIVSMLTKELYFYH
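Test system: Procaspase-3 D3A mutant; medium: Zinc-free HEPES/NaCl buffer with 0.01% Triton X-100 at pH 7.4; reagent: DEVD-pNA substrate; doses: one concentration, 8.5 µM nominal, 0.8% DMSO; times: 1 h preincubation plus 2 h reaction at 25 °C; signal: Epi-absorbance at 405 nm of released p-nitroaniline, 0 and 120 min; replicates: singlicate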
procasp7 counter: activates human procaspase-7, counter-screen for procaspase-3 activators | P55210 | recombinant procaspase-7, Ac-DEVD-pNA absorbance 405 nm; D23A/D198A/D206A triple mutant, cannot self-cleave; scale: DMSO 0, 5 µM enzyme 100 | activation, % at 8.5 µM | actives 0.093% (n = 330,000) | AID 463210;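 active = percent activation above the screen-wide mean plus 3 SD, cut at about 25% in these data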
Target sequence (P55210 whole entry D23A/D198A/D206A): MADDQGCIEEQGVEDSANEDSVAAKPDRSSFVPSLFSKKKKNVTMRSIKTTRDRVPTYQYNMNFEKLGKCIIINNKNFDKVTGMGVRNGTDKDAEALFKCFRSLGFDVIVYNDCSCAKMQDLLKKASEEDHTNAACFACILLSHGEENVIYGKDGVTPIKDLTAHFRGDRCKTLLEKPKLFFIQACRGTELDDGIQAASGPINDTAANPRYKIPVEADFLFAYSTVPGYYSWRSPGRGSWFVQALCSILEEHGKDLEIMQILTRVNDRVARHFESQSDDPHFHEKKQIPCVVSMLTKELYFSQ
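Assay system: Uncleavable procaspase-7 mutant enzyme; Input: 2 µM procaspase-7 mutant as dispensed; Also added: DEVD-pNA substrate; Medium: Zinc-free HEPES pH 7.4 with 300 mM NaCl, 0.01% Triton X-100; Timing: 1 h compound preincubation, 2 h substrate cleavage, 25 °C; Measured by: Epi-absorbance of released pNA at 405 nm, two timepoints.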
PP1 inh confirm: confirmation of human PP1 phosphatase inhibitors; shares compounds with PP1 counter; actives 52% (n = 1,900); purified PP1alpha, OMFP substrate fluorescence; inhibition, % at 6.7 µM;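 active = mean PP1 inhibition above a set limit taken from the earlier primary screen, cut at about 15% in these data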
PP5 counter: counter-screen for PP1 inhibitors: human PP5 phosphatase inhibition; shares compounds with PP1 counter; AID 2360; purified PP5c, OMFP fluorescence; inhibition, % at 6.7 µM; actives 4% (n = 1,900);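 active = mean PP5 inhibition over triplicate wells above about 9.5% taken from the earlier PP1 screen, limit read from the data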
Each line names hits and unclear results; the compound was inactive in the other large screens (follow-up assays come after a bar, where shown). Only some compounds are listed: those with a hit (about 1.2% of all), similar ones and a draw of the others.

CCCCn1c(N)c(N(CC)C(=O)c2ccc([N+](=O)[O-])c(C)c2)c(=O)[nH]c1=O	none
CC1(C)S[C@@H]2[C@H](NC(=O)COc3ccccc3)C(=O)N2C1C(=O)OCC1CCCCC1 (stereo partly specified)	none
Cc1ccc(S(=O)(=O)N2[C@@H](c3ccc(Cl)cc3)C(C(=O)O)=CC[C@H]2c2ccc(Cl)c(Cl)c2)cc1	PP1 counter 21.1 | PP1 inh confirm 15.6 | PP5 counter inactive
Nc1nonc1-n1nnc(C(=O)N/N=C/c2ccc(Cl)cc2Cl)c1CN1CCCCC1	none
Cc1ccc(S(=O)(=O)N2[C@@H](c3cccc(Cl)c3)C(C(=O)O)=CC[C@H]2c2ccc(Cl)cc2)cc1	PP1 counter 18.7 | PP1 inh confirm inactive | PP5 counter inactive
C=Cn1cc[n+](CC(=O)c2ccc(-c3ccccc3)cc2)c1	PP1 counter 21.7 | PP1 inh confirm inactive | PP5 counter inactive
O=C(O)C1C2CCC(O2)C1C(=O)NCc1ccc(Cl)cc1 (stereo unspecified)	PP5 primary 48.5, PP1 counter 32.2 | PP1 inh confirm 16.7 | PP5 counter 31.6
Cc1cc(C(=O)COC(=O)CC2Sc3ccccc3NC2=O)c(C)n1-c1ccccc1 (stereo unspecified)	PP1 counter 22.5 | PP1 inh confirm inactive | PP5 counter inactive
COc1ccc(C2C(C(=O)c3ccc(C)o3)=C(O)C(=O)N2c2cc(C)on2)cc1OC (stereo unspecified)	none
O=C(O)C1C2CCC(O2)C1C(=O)Nc1ccc(Cl)cc1F (stereo unspecified)	PP5 primary 69.2, PP1 counter 67.0 | PP1 inh confirm 25.8 | PP5 counter 33.5
COc1ccc(OC)c(C2C(C(=O)c3ccc(C)o3)=C(O)C(=O)N2c2cc(C)on2)c1 (stereo unspecified)	none
Cc1ccc(C)c(S(=O)(=O)N2CCC(c3nc4c(nnn4Cc4ccc5c(c4)OCCO5)c(=O)[nH]3)CC2)c1	PP1 counter 23.6 | PP1 inh confirm 21.8 | PP5 counter inactive
CC[C@]12c3[nH]c4cc(CCC(=O)N(C)C)ccc4c3CCN1C(=O)[C@@H](CC(=O)NCc1cccc(C(F)(F)F)c1)C[C@@H]2C(=O)N1CCN(C(=O)C2CC2)CC1	none (no result: PP5 primary, PP1 counter)
O=C(O)C1C2CCC(O2)C1C(=O)Nc1cccc(Cl)c1 (stereo unspecified)	PP5 primary 69.3, PP1 counter 70.5 | PP1 inh confirm 16.6 | PP5 counter 25.3
Cc1ccc(S(=O)(=O)/N=C2\C=C(Nc3cccc(C(=O)O)c3)C(=O)c3ccccc32)cc1	none
COc1ccc(O)c(C(=O)c2cc(C(=O)NCCc3ccccc3)c(=O)n(CCc3ccccc3)c2)c1	none
Cc1cccc(N2CCN(C(=O)c3ccc4c(c3)NC(=O)C(CSCc3cccc(F)c3)N4)CC2)c1C (stereo unspecified)	PP1 counter 23.5 | PP1 inh confirm 28.6 | PP5 counter inactive
COc1ccc(-c2c[n+]3c4n2CCCCC4=C(c2ccc(Br)cc2)C3)cc1	PP1 counter 33.0 | PP1 inh confirm inactive | PP5 counter inactive
CN([C@@H](Cc1ccc(OS(=O)(=O)c2cccc3cnccc23)cc1)C(=O)N1CCN(c2ccccc2)CC1)S(=O)(=O)c1cccc2cnccc12	PP1 counter 28.8 | PP1 inh confirm 19.9 | PP5 counter inactive
O=c1[nH]c(C2CCCN(S(=O)(=O)c3cccc(Cl)c3)C2)nc2c1nnn2Cc1ccc2c(c1)OCCO2 (stereo unspecified)	PP1 counter 23.7 | PP1 inh confirm inactive | PP5 counter inactive
CC(=O)c1ccc(N2C(=O)NC3(CCCCC3)C2=O)cc1	none
Cc1ccc(S(=O)(=O)N2CCOCC2)cc1NC(=O)CSCc1c(C)noc1C	none
Clc1ccc(C2=C3CCCCn4c(-c5ccccc5)c[n+](c43)C2)cc1	PP1 counter 18.0 | PP1 inh confirm inactive | PP5 counter inactive
CCN(CC(=O)NCc1ccc(F)cc1)C(=O)CN1CCN(c2cc(Cl)ccc2C)CC1	none
O=[N+]([O-])c1ccccc1/C=C/C=N/n1c(-c2ccc(Cl)cc2)n[nH]c1=S	PP1 counter 25.4 | PP1 inh confirm 27.5 | PP5 counter inactive
N#Cc1c(N(CCO)CCO)nc(N)c2c(N)nc3c(c12)CC(=O)N3CC1CCCO1 (stereo unspecified)	none
O=C1NN(c2ccc(Cl)c(Cl)c2)C(=O)/C1=C/c1cccc(OC(=O)c2cccs2)c1	PP1 counter 27.2 | PP1 inh confirm 23.2 | PP5 counter inactive
CCCCN1C(=O)Cc2c1nc(N)c1c(N)nc(N(CCC)CCC)c(C#N)c21	PP5 primary 15.1, PP1 counter 16.2 | PP1 inh confirm inactive | PP5 counter inactive
Cc1nn(C)cc1CNC(=O)C1C2CCC(O2)C1C(=O)O (stereo unspecified)	PP5 primary 69.7, PP1 counter 61.9 | PP1 inh confirm 37.4 | PP5 counter 40.9
CCOc1ccc(/C(O)=C2/C(=O)C(=O)N(CCN(CC)CC)C2c2ccco2)cc1 (stereo unspecified)	none
Cc1nn(Cc2ccc(Cl)cc2Cl)c(C)c1NC(=O)C1C2CCC(O2)C1C(=O)O (stereo unspecified)	PP5 primary 46.0, PP1 counter 31.8 | PP1 inh confirm inactive | PP5 counter 22.5
O=c1ccc2cc3c([nH]c4ccc(Br)cc43)oc-2c1O	PP1 counter 57.7 | PP1 inh confirm 36.8 | PP5 counter inactive
Cc1cc(-c2csc(N)n2)c(C)n1CCc1ccccc1	PP1 counter 21.3 | PP1 inh confirm 19.5 | PP5 counter inactive
CCc1nnc(NC(=O)c2ccc(S(=O)(=O)N3CCCC(C)C3)cc2)o1 (stereo unspecified)	none
CC(C)(C)[C@@H]1COC(=O)[C@H](Cc2ccc(F)cc2)CC/C=C\C[C@@H](CC(=O)NCCO)C(=O)N1	none (no result: PP5 primary, PP1 counter)
Cc1ccc(S(=O)(=O)N2CCN(C(=O)CSc3ncn[nH]3)CC2)c(C)c1	none
C=C(C)CN(CC)c1nc(N)c2c(N)nc3c(c2c1C#N)CC(=O)N3C12CC3CC(CC(C3)C1)C2	PP1 counter 19.5 | PP1 inh confirm inactive | PP5 counter inactive
COc1ccc(/C(O)=C2/C(=O)C(=O)N(c3ccccn3)C2c2cccc(Cl)c2)cc1 (stereo unspecified)	none
Cc1c(OC(C)C(=O)NCC(O)c2ccccc2)ccc2c3c(c(=O)oc12)CCC3 (stereo unspecified)	none
CC(C)c1nc(N2CCN(C(=O)c3ccccc3)CC2)c(C#N)c2c1COC(C)(C)C2	none
COC(=O)c1ccc(C2/C(=C(/O)c3ccc(OC(C)C)cc3)C(=O)C(=O)N2c2cc(C)on2)cc1 (stereo unspecified)	PP1 counter 19.8 | PP1 inh confirm inactive | PP5 counter inactive
O=c1cc(-c2ccccc2Cl)oc2cccc(O)c12	none
N#Cc1c(N2CCCC(O)C2)nc(N)c2c(N)nc3c(c12)CC(=O)N3C12CC3CC(CC(C3)C1)C2 (stereo unspecified)	PP5 primary 13.6, PP1 counter 19.2 | PP1 inh confirm inactive | PP5 counter 56.7
Cc1ccc(S(=O)(=O)/N=C2\C=C(Nc3ccc(O)cc3)C(=O)c3ccccc32)cc1	none (no result: PP5 primary, PP1 counter)

Bioassay records as filed in PubChem BioAssay.
